This passage reports half-life and Ki results from ChEMBL document CHEMBL4196195, “( R)- N-(1-Methyl-2-hydroxyethyl)-13-( S)-methyl-arachidonamide (AMG315): A Novel Chiral Potent Endocannabinoid Ligand with Stability to Metabolizing Enzymes” (J Med Chem, 2018).

pKi: −log10 of the molar value.

The target of data set [1] is T1, FAAH (fatty-acid amide hydrolase 1) (Homo sapiens, UniProt O00519).
T1 sequence (O00519 whole entry): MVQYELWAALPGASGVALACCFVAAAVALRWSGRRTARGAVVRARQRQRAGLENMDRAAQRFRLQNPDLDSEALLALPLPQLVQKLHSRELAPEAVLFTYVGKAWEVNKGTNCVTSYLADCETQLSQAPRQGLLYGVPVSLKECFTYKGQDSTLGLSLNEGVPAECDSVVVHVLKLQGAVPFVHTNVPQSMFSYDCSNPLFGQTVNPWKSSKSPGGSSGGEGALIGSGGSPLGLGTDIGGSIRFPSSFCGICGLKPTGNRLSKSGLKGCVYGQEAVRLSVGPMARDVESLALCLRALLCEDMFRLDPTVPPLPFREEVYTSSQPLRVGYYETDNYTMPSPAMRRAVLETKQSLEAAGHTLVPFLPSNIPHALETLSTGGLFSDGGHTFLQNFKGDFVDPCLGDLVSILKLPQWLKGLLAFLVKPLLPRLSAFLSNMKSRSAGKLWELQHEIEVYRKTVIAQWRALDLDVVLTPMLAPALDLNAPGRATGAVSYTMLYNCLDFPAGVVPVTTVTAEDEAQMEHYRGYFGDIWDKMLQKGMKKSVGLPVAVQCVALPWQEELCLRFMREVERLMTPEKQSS
Description: Stability assessed as human FAAH-mediated compound hydrolysis by LC-MS/MS analysis. The data set is classed as ADME. The note with it: human FAAH (fatty-acid amide hydrolase 1), read-out: Stability. In outline: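 Expressed, partially purified rat or human FAAH incubated with compound, or AEA as reference substrate, for 30 min. Aliquots at time points quenched in acetonitrile to precipitate protein. Remaining compound measured by LC-MS/MS on a cyano column with 10 mM ammonium acetate pH 7.3/methanol at 0.5 mL/min.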

For data set [2], the target named is T2, MGL (monoglyceride lipase) (Homo sapiens, UniProt Q99685).
T2 sequence (Q99685 whole entry): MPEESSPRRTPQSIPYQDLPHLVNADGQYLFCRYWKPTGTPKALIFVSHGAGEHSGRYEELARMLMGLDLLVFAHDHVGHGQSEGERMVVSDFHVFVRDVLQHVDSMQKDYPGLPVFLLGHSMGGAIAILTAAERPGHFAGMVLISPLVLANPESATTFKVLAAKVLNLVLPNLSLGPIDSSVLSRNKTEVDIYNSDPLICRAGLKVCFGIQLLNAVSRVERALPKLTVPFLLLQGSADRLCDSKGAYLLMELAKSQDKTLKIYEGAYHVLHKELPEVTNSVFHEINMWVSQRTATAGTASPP
The experiment in a line: Stability assessed as human MGL-mediated compound hydrolysis by HPLC analysis. It is filed as ADME. As to conditions: read-out: Stability. The method, boiled down:
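Human MGL or ABHD6 expressed in E. coli BL21(DE3); cell lysate in 150 mM NaCl, 50 mM Tris, 1% Triton X-100, pH 8.0. Lysate (0.5 µg total protein) incubated at 37 °C with compound or 2-AG reference for 30 min. Samples at 0–30 min quenched in acetonitrile. Analysed by C18 reversed-phase HPLC with UV at 204 nm against external standards.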

For the next data set, the target named is Cannabinoid receptor 2 (Mus musculus, UniProt P47936). The experiment in a line: Displacement of [3H]CP-55,940 from mouse CB2 receptor expressed in HEK293 cell membranes in absence of FAAH inhibitor PMSF by radioligand binding assay. In outline: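 Membranes from HEK293 cells expressing human or mouse CB2 (preparations lacking FAAH activity), competing against [3H]CP-55,940. IC50 by nonlinear regression, converted to Ki. Three independent experiments run in triplicate; Ki is the mean of the three.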
Sequence of Cannabinoid receptor 2 (P47936 whole entry): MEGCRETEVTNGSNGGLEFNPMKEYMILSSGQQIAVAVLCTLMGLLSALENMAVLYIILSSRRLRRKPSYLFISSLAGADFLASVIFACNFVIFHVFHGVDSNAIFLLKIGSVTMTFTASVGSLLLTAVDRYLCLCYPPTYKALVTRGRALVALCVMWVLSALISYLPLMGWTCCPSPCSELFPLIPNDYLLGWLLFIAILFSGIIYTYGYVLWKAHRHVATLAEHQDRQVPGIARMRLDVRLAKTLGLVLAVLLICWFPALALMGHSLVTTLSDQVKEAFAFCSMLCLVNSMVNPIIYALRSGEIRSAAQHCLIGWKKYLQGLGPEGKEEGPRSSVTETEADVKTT

The target of another data set is Cannabinoid receptor 1 (Rattus norvegicus, UniProt P20272). Description: Displacement of [3H]CP-55,940 from CB1 receptor in rat brain membranes in presence of FAAH inhibitor PMSF by radioligand binding assay. The data set is classed as cell membranes, Membrane.
Sequence of Cannabinoid receptor 1 (P20272 whole entry): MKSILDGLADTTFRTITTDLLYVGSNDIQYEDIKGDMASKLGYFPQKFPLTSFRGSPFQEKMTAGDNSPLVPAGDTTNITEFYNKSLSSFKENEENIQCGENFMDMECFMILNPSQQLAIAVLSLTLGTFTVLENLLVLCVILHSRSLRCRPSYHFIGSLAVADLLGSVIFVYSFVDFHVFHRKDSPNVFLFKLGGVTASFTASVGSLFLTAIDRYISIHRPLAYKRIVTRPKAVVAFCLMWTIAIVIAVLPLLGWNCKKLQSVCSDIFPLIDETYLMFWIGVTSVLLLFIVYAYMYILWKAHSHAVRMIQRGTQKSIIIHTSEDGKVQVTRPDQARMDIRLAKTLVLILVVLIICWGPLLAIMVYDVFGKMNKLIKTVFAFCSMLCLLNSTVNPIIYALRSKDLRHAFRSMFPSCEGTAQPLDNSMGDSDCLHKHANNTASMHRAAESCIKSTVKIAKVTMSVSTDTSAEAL

With `CCCCC/C=C\[C@H](C)/C=C\C/C=C\C/C=C\CCCC(=O)N[C@H](C)CO`, the half-life in data set [1] and in data set [2] was 30 min in each case. Also, the negative logarithm of the Ki (pKi) was 6.19 on Cannabinoid receptor 2 and 8.05 at Cannabinoid receptor 1.
